Values after ≈ are worked out from the molar mass of the structure shown.
What was measured:
[1] = Inhibition of Staphylococcus aureus UPPS using FPP/IPP as substrate by spectrophotometry
How it was run: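 Continuous spectrophotometric assay following UPPS-catalysed condensation of FPP with IPP. IC50 from fit of inhibition data to rectangular hyperbolic dose-response function.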

[2] = Binding affinity to DNA dodecamer complex (CGCGAATTCGCG)2 (unknown origin) assessed as change in melting temperature by differential scanning calorimetry
Escherichia coli = assay: Antimicrobial activity against Escherichia coli K-12 after 3 hrs by broth microdilution method; type: functional, organism-based; conditions: K-12, 3 h
[3] = Inhibition of Escherichia coli UPPS using FPP/IPP as substrate by spectrophotometry
Staphylococcus aureus [4] = assay: Antimicrobial activity against Staphylococcus aureus Newman after 9 hrs by spectrophotometry; type: functional, organism-based
Staphylococcus aureus [5] = assay: Antimicrobial activity against Staphylococcus aureus; type: functional
Staphylococcus aureus [6] = assay: Antimicrobial activity against Staphylococcus aureus assessed as fractional Inhibitory concentration index; type: functional
[7] = Inhibition of FPPS (unknown origin)
[8] = Inhibition of Staphylococcus aureus UPPS
How it was run: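 Continuous spectrophotometric assay following UPPS-catalysed condensation of FPP with IPP. Reaction contained 400 µM MESG, 25 µM IPP, 2.5 µM FPP, […] pH 7.5, 0.01% Triton X-100 and 1 mM MgCl2. IC50 from fit of inhibition data to rectangular hyperbolic dose-response function.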

SMILES | IC50 [1] [µM] | ΔTm [2] [°C] | EC50 (Escherichia coli) [µM] | IC50 [3] [µM] | EC50 (Staphylococcus aureus [4]) [µM] | MIC (Staphylococcus aureus [5]) [µg/mL] | fractional inhibitory concentration index (FICI) (Staphylococcus aureus [6]) | IC50 [7] [µM] | IC50 [8] [µM]
O=C(Nc1cccc(C2=NCCCN2)c1)c1ccc(-c2ccc(C(=O)Nc3cccc(C4=NCCCN4)c3)cc2)cc1 | 4.5 | 10 | 0.66 | 5.5 | 0.23 |  |  |  | 
NCCc1cc(Br)cc(C#Cc2cccc(C#Cc3cc(Br)cc(CCN)c3)c2)c1 | 1.4 | -0.1 | 0.97 | 6.1 | 7.6 |  |  |  | 
O=C(Nc1ccc(C2=NCCN2)cc1)c1ccc(C(=O)Nc2ccc(C3=NCCN3)cc2)c([N+](=O)[O-])c1 | 4.9 | 3.9 | 14 | 4.8 | 28 |  |  |  | 
c1cc2cc(-c3ccc(-c4cc5ccc(C6=NCCN6)cc5[nH]4)cc3)[nH]c2cc1C1=NCCN1 | 1.7 | 16 | 0.33 | 0.36 | 0.029 |  |  |  | 
Cn1cc(NC(=O)c2cc(NC(=O)CNC(=N)N)cn2C)cc1C(=O)NCCC(=N)N [NETROPSIN] | 1000 | 16 | 570 | 1400 | 11 |  |  |  | 
C(=C\c1cc2ccc(C3=NCCN3)cc2[nH]1)/c1cc2ccc(C3=NCCN3)cc2[nH]1 | 5.1 | 20 | 1.2 | 12 | 0.11 |  |  |  | 
c1cc2cc(-c3ccc(-c4cc5ccc(C6=NCCCN6)cc5[nH]4)cc3)[nH]c2cc1C1=NCCCN1 | 0.47 | 24 | 0.24 | 0.68 | 0.028 |  |  |  | 
O=P(O)(O)C(O)(Cc1cccc(-c2cccc(NS(=O)(=O)c3cccc(S(=O)(=O)Nc4cccc(-c5cccc(CC(O)(P(=O)(O)O)P(=O)(O)O)c5)c4)c3)c2)c1)P(=O)(O)O | 0.39 | -1 | > 1500 | 0.36 | 100 |  |  |  | 
COc1cccc(NC(=O)c2ccc(-c3ccc(C(=O)Nc4cccc(C5=NCCN5)c4)cc3)cc2)c1 | 2.1 | 5.2 | 570 | 9.4 | 7.7 |  |  |  | 
N=C(N)c1ccc(OCCCCCOc2ccc(C(=N)N)cc2)cc1 [PENTAMIDINE] | 240 | 2.7 | 12 | 400 | 4.2 |  |  |  | 
OC[C@H]1O[C@@H](Oc2cccc(C#Cc3ccc(C#Cc4cccc(C5=NCCN5)c4)cc3)c2)[C@H](O)[C@@H](O)[C@@H]1O | 5.6 | -1.2 | 900 | 14 | 380 |  |  |  | 
S=C(Nc1cccc(C2=NCCN2)c1)c1ccc(-c2ccc(C(=S)Nc3cccc(C4=NCCN4)c3)cc2)cc1 | 3.5 | 7.1 | 58 | 9.2 | 3 |  |  |  | 
O=C(Nc1cccc(O[C@@H]2O[C@H](CO)[C@@H](O)[C@H](O)[C@H]2O)c1)c1ccc(-c2ccc(C(=O)Nc3cccc(C4=NCCN4)c3)cc2)cc1 | 530 | 5.8 | > 1500 | 380 | 570 |  |  |  | 
CCCCCCOc1cccc(NC(=O)c2ccc(-c3ccc(C(=O)Nc4cccc(C5=NCCN5)c4)cc3)cc2)c1 | 8.9 | 0.7 | > 1500 | 25 | 280 |  |  |  | 
O=C(Nc1cccc(Oc2ccccc2)c1)c1ccc(-c2ccc(C(=O)Nc3cccc(C4=NCCN4)c3)cc2)cc1 | 5.7 | 0.6 | > 1500 | 11 | 10 |  |  |  | 
O=C(Nc1cccc(C2=NCCN2)c1)c1ccc(-c2ccc(C(=O)Nc3cccc(C4=NCCN4)c3)cc2)cc1 |  | 11 |  |  |  | 0.25 (≈ 0.473 µM) | 0.25 | 2 | 0.1
